# Rows were chosen to be rich in hits. Some 4.8% of all compounds tested hit in one or more screens of this group.
# SUMO Mot1 rescue = blocks SUMOylation pathway, rescuing yeast Mot1-301 growth; 320,000 tested, 1% active; S. cerevisiae Mot1-301 growth rescue, ATP luminescence, 38.5C; percent above DMSO median, 100 means doubled; growth rescue, % at 18.8 µM;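 active = every valid replicate shows activation above 250% relative to neutral control wells; inactive = the rest, any valid replicate at or below 250%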;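 also: OY570 slx delta 5 strain wells were the positive control but not used for scaling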
# T cruzi inh = blocks replication of Trypanosoma cruzi; T. cruzi beta-gal in NIH3T3, luminescence, 90 h; inhibition, % (test concentration not listed); 300,000 tested, 1.4% active; AID 1885;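 active = mean inhibition across valid replicates above about 55%, limit read from the data; inconclusive = mean below that limit but half or more replicates reach it; inactive = mean below it, under half of replicates reach it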;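 also: signal also drops with host cell toxicity which is not excluded here; 0% = plate median of DMSO wells and 100% = zero luminescence signal; higher percent means less beta-gal luminescence so fewer parasites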
#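 System: mouse NIH/3T3 fibroblasts infected with β-gal-expressing T. cruzi Tulahuen C4 / Input: NIH/3T3 cells, 5,000 per well / Buffer or medium: Low-serum DMEM with 2% FBS / Probe or stimulus: 5000 reporter trypomastigotes per well / Schedule: ≥90 h infection period, 3 h prior cell attachment / Measured by: GalScreen luminescence, 60 min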
# Efflux pump mplx = inhibitors of Candida antifungal efflux pumps expressed in yeast | S. cerevisiae Candida pump triplex, Nile Red efflux | inhibition, % at 10 µM | 330,000 tested, 0.44% active | AID 485275;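 active = plate passing quality check with inhibition over a set limit, or well fluorescence over plate mean plus 4 SD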;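 also: Nile Red retained in pooled yeast measured as flow cytometry median fluorescence; 0% = buffer negative control and 100% = Enniatin B positive control; higher means more Nile Red kept so more efflux inhibition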
# WT yeast gro inh = growth inhibition of WT yeast, mitochondrial fusion screen | AID 1362 | 190,000 tested, 2.1% active | mitochondrial fusion phenotypic screen, WT strain | inhibition, % at 10 µM; in the data active = inhibition above about 58%; tested in S. cerevisiae
# CSC inhib = cancer stem cell inhibition; cancer stem cell-like cells viability, luminescence; inhibition, % at 7.5 µM; 300,000 tested, 1.1% active; AID 2717; in the data active = inhibition above about 75%; inconclusive = no clear call, values can overlap the other calls; tested in HMLE shEcad cells
# Beta apoptosis = beta cell apoptosis inhibition. AID 435005. 300,000 tested, 0.8% active. INS-1E cytokine-induced death, ATP luminescence, 48 h; percent of positive-control rescue, neutral wells zero. protection from apoptosis, % (concentration not given with the values);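 active = Every replicate reaches about 75%, or at least half do and their mean reaches it too, limit read from the data; inconclusive = At least half of replicates reach the limit but their mean does not; inactive = Under half of replicates reach the limit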;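 also: 0% = cytokine-treated negative control wells and 100% = positive control rescue; higher means more ATP so stronger rescue from cytokine killing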
# * marks the source's active call; other numbers are inactive results; ? = inconclusive; / = no result given.
SMILES,SUMO Mot1 rescue,T cruzi inh,Efflux pump mplx,WT yeast gro inh,CSC inhib,Beta apoptosis
C/C(Cn1cnc([N+](=O)[O-])n1)=N\NC(=O)c1ccccc1O,-10,56*,0,-16,-5,1
O=C(NCc1ccco1)c1ccccc1NS(=O)(=O)c1ccc(Cl)s1,3,-2,0,44,-4,-2
COc1ccc(C2c3[nH]c4ccccc4c3C[C@H]3C(=O)N(c4ccccc4C(=O)N4CCC[C@@H]4C(=O)O)C(=O)N23)cc1 (some centres not stated),102,/,0,/,-11,0
COc1cc(NC(=O)C2C3CCC(O3)C2C(=O)O)cc(OC)c1 (configuration not stated),-9,9,0,/,-1,-10
O=[N+]([O-])c1cccc2c(N3CCCC3)ccnc12,/,51,0,9,-4,112*
Cc1cc(C)c(-c2csc(NC(=O)COC(=O)c3ccc4c(c3)OCO4)n2)c(C)c1,13,55*,0,-2,-9,-3
O=C(CCCCN1CCCCC1)c1ccc2c(c1)Cc1ccccc1-2,121,71*,0,33,-9,44
CC1CC(C)CN(S(=O)(=O)N2CCCC(C(=O)NC(C)c3ccccc3)C2)C1 (configuration not stated),14,5,0,/,-3,4
O=C(N/N=C/c1ccc2c(c1)OCO2)c1ccc(COCC(F)(F)C(F)F)cc1,4,13,-1,/,83*,3
c1cncc(-c2nc(NCC3COc4ccccc4O3)c3ccccc3n2)c1 (configuration not stated),2,49,0,67*,23,11
O=C1Nc2ccccc2/C1=N\N=C\C1=C(N2CCOCC2)C(=C\c2ccccc2)/CC1,-17,49,-3,61*,32,17
O=C(NNc1nc2ccc(F)cc2s1)c1cccc(F)c1,0,67*,0,30,63,49
OCC1(CCCc2ccccc2)CCN(Cc2cnc(N3CCOCC3)s2)CC1,8,59*,0,3,14,-3
CCOc1ccc(N=c2oc3cc(O)ccc3cc2C(=O)NCC2CCCO2)cc1 (configuration not stated),357*,28,0,-22,-20,10
CCn1c(SCC(=O)c2ccccc2)nc2sc3c(c2c1=O)CCN(C)C3,-13,64*,0,/,-2,-14
CC(C)NC(=O)NC(=O)COC(=O)c1cccc(S(=O)(=O)N2CCCCC2)c1,561,-21,-3,6,-7,4
C/C(=N\NC(=O)c1ccccc1O)c1ccc(Br)s1,-7,-2,0,66*,-7,/
O=C(/C=C/c1ccco1)NC(=S)Nc1nc(-c2ccc3ccccc3c2)cs1,11,-2,0,11,76*,9
CC(=O)Nc1ccc(S(=O)(=O)NC(CSc2ccc(C(=O)O)cc2[N+](=O)[O-])C(=O)O)cc1 (configuration not stated),-5,0,0,/,-13,-3
O=C(N/C(=C\c1ccccc1)C(=O)N1CCN(CCO)CC1)c1ccccc1,-9,0,0,-10,-28,2
Cc1csc(=Nc2cccnc2)n1CC1CCCCC1,-11,-5,0,73*,-1,0
Cc1ccc(C)c(S(=O)(=O)N2CCN(C(=O)[C@@H]3CCCN3C(=O)c3cccs3)CC2)c1,3,/,0,/,/,-5
N#CCCn1cc(/C=N/NC(=O)c2ccncc2)c(-c2ccc(F)cc2)n1,3,-12,0,-32,-13,0
COc1ccc(N2CCN(C(=O)c3ccc(OCC4CCCO4)cc3)CC2)cc1 (configuration not stated),6,6,0,6,-4,-8
Cc1cc(C(=O)NC2CC(C)(C)Cc3c2cnn3-c2cccc(F)c2)nn1C (configuration not stated),0,6,0,/,-20,/
SMILES,SUMO Mot1 rescue,T cruzi inh,Efflux pump mplx,WT yeast gro inh,CSC inhib,Beta apoptosis
CC(C)(C)OC(=O)C[C@@H]1C/C=C\C[C@H](CC(=O)N(CCO)Cc2ccccc2)C(=O)N[C@@H](Cc2c[nH]c3ccccc23)COC1=O,-17,/,1,/,-19,-6
N#Cc1c(Cl)nsc1NC(=O)c1ccccc1,-19,-26,0,19,46,78*
COC(=O)Cn1c(C(O)c2ccccc2)nc2ccccc21 (configuration not stated),-7,0,0,/,-10,-3
O=C(NNC(=O)c1nc2ccccc2[nH]1)OCc1ccccc1,-2,/,0,/,4,-12
CC1(C)CC2CC(C)(CN2S(=O)(=O)c2ccc(C(=O)Nc3ccc(S(=O)(=O)N4CCOCC4)cc3)cc2)C1 (configuration not stated),-6,55*,0,-3,/,56
CCc1nnc(NC(=O)c2ccc(S(=O)(=O)N3CCCC(C)C3)cc2)s1 (configuration not stated),-8,2,0,/,/,-9
CCOc1ccc(-c2cnc(NCc3cccc4ccccc34)n2CCOC)cc1,-4,72*,0,/,45,41

# Screening results deposited in PubChem BioAssay by several laboratories.
